From ChEMBL document CHEMBL3621107, “Ring fusion strategy for synthesis and lead optimization of sulfur-substituted anthra[1,2-c][1,2,5]thiadiazole-6,11-dione derivatives as promising scaffold of antitumor agents” (Eur J Med Chem, 2015)

Key:
[1] = tested on: UACC-62; assay: Cytotoxicity against human UACC62 cells assessed as cell growth at 10 uM after 48 hrs by SRB assay relative to control; assay type: functional; conditions: UACC-62, 48 h, read-out: Activity
Outline: (§1)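 NCI-60 one-dose screen run by NCI DTP: each cell line exposed to a single 10 µM dose, and percentage growth recorded against untreated growth.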

[2] = tested on: DU-145; assay: Cytotoxicity against human DU145 cells after 72 hrs by MTT assay; assay type: functional, cell-based; conditions: DU-145, 72 h
Outline: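 DU-145 cells grown in RPMI-1640 with 5% heat-inactivated fetal calf serum at 37 °C, 5% CO2. About 2×10^3 cells per well were seeded and incubated for 24 h. Compounds were dissolved in DMSO freshly and diluted into medium (vehicle 0.1% DMSO), then cells were exposed for 72 h. MTT was added for 3 h at 37 °C and absorbance read at 570 nm.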

[3] = tested on: NCI/ADR-RES; assay: Cytotoxicity against human NCI/ADR-RES cells assessed as cell growth at 10 uM after 48 hrs by SRB assay relative to control; assay type: functional; conditions: read-out: Activity
Outline: (§2)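 First-stage NCI DTP one-dose screen against the 60 human tumour cell line panel. Compounds were tested at a single 10 μM level, and results are given as growth percentage.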

[4] = tested on: K562; assay: Cytotoxicity against human K562 cells assessed as cell growth at 10 uM after 48 hrs by SRB assay relative to control; assay type: functional; conditions: K562, 48 h, read-out: Activity
Outline: (§3)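 First-stage NCI-60 screen by the NCI Developmental Therapeutics Program. Each compound was tested once at a single concentration of 10 μM against the 60-cell-line panel. Growth percentage was reported for each cell line.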

[5] = tested on: HT-29; assay: Cytotoxicity against human HT-29 cells assessed as cell growth at 10 uM after 48 hrs by SRB assay relative to control; assay type: functional; conditions: HT-29, 48 h, read-out: Activity; outline: as §3
[6] = tested on: LOX IMVI; assay: Cytotoxicity against human LOXIMVI cells assessed as cell growth at 10 uM after 48 hrs by SRB assay relative to control; assay type: functional; conditions: read-out: Activity; outline: as §3
[7] = tested on: SK-MEL-28; assay: Cytotoxicity against human SK-MEL-28 cells assessed as cell growth at 10 uM after 48 hrs by SRB assay relative to control; assay type: functional; conditions: SK-MEL-28, 48 h, read-out: Activity; outline: as §2
[8] = tested on: MOLT-4; assay: Cytotoxicity against human MOLT4 cells assessed as cell growth at 10 uM after 48 hrs by SRB assay relative to control; assay type: functional; conditions: MOLT-4, 48 h, read-out: Activity; outline: as §2
[9] = Cytotoxicity against human EKVX cells assessed as cell growth at 10 uM after 48 hrs by SRB assay relative to control; assay type: functional; conditions: read-out: Activity; outline: as §3
[10] = tested on: HCT-15; assay: Cytotoxicity against human HCT15 cells assessed as cell growth at 10 uM after 48 hrs by SRB assay relative to control; assay type: functional; conditions: HCT-15, 48 h, read-out: Activity; outline: as §3
[11] = tested on: SF-268; assay: Cytotoxicity against human SF268 cells assessed as cell growth at 10 uM after 48 hrs by SRB assay relative to control; assay type: functional; conditions: SF-268, 48 h, read-out: Activity; outline: as §2
[12] = tested on: HCC 2998; assay: Cytotoxicity against human HCC2998 cells assessed as cell growth at 10 uM after 48 hrs by SRB assay relative to control; assay type: functional; conditions: HCC 2998, 48 h, read-out: Activity; outline: as §3
[13] = tested on: Malme-3M; assay: Cytotoxicity against human MALME-3M cells assessed as cell growth at 10 uM after 48 hrs by SRB assay relative to control; assay type: functional; conditions: read-out: Activity; outline: as §3
[14] = tested on: IGROV-1; assay: Cytotoxicity against human IGROV1 cells assessed as cell growth at 10 uM after 48 hrs by SRB assay relative to control; assay type: functional; conditions: IGROV-1, 48 h, read-out: Activity; outline: as §3
[15] = tested on: HOP-92; assay: Cytotoxicity against human HOP92 cells assessed as cell growth at 10 uM after 48 hrs by SRB assay relative to control; assay type: functional; conditions: HOP-92, 48 h, read-out: Activity; outline: as §3
[16] = tested on: SK-MEL-2; assay: Cytotoxicity against human SK-MEL-2 cells assessed as cell growth at 10 uM after 48 hrs by SRB assay relative to control; assay type: functional; conditions: SK-MEL-2, 48 h, read-out: Activity; outline: as §2
[17] = tested on: NCI-H23; assay: Cytotoxicity against human NCI-H23 cells assessed as cell growth at 10 uM after 48 hrs by SRB assay relative to control; assay type: functional; conditions: NCI-H23, 48 h, read-out: Activity; outline: as §2
[18] = tested on: SN12C; assay: Cytotoxicity against human SN12C cells assessed as cell growth at 10 uM after 48 hrs by SRB assay relative to control; assay type: functional; conditions: read-out: Activity; outline: as §2
[19] = tested on: NCI-H522; assay: Cytotoxicity against human NCI-H522 cells assessed as cell growth at 10 uM after 48 hrs by SRB assay relative to control; assay type: functional; conditions: NCI-H522, 48 h, read-out: Activity; outline: as §2
[20] = tested on: KM12; assay: Cytotoxicity against human KM12 cells assessed as cell growth at 10 uM after 48 hrs by SRB assay relative to control; assay type: functional; conditions: KM12, 48 h, read-out: Activity; outline: as §3
[21] = tested on: UO-31; assay: Cytotoxicity against human UO31 cells assessed as cell growth at 10 uM after 48 hrs by SRB assay relative to control; assay type: functional; conditions: UO-31, 48 h, read-out: Activity; outline: as §1
[22] = tested on: 786-0; assay: Cytotoxicity against human 786-0 cells assessed as cell growth at 10 uM after 48 hrs by SRB assay relative to control; assay type: functional; conditions: 786-0, 48 h, read-out: Activity; outline: as §3
[23] = tested on: CAKI-1; assay: Cytotoxicity against human Caki1 cells assessed as cell growth at 10 uM after 48 hrs by SRB assay relative to control; assay type: functional; conditions: CAKI-1, 48 h, read-out: Activity; outline: as §3
[24] = tested on: MDA-MB-468; assay: Cytotoxicity against human MDA-MB-468 cells assessed as cell growth at 10 uM after 48 hrs by SRB assay relative to control; assay type: functional; conditions: MDA-MB-468, 48 h, read-out: Activity; outline: as §2
[25] = tested on: PC-3; assay: Cytotoxicity against human PC3 cells assessed as cell growth at 10 uM after 48 hrs by SRB assay relative to control; assay type: functional; conditions: PC-3, 48 h, read-out: Activity; outline: as §2
[26] = tested on: M14; assay: Cytotoxicity against human M14 cells assessed as cell growth at 10 uM after 48 hrs by SRB assay relative to control; assay type: functional; conditions: M14, 48 h, read-out: Activity; outline: as §3
[27] = tested on: RPMI-8226; assay: Cytotoxicity against human RPMI8226 cells assessed as cell growth at 10 uM after 48 hrs by SRB assay relative to control; assay type: functional; conditions: RPMI-8226, 48 h, read-out: Activity; outline: as §2
[28] = tested on: ACHN; assay: Cytotoxicity against human ACHN cells assessed as cell growth at 10 uM after 48 hrs by SRB assay relative to control; assay type: functional; conditions: read-out: Activity; outline: as §3
[29] = tested on: SK-MEL-5; assay: Cytotoxicity against human SK-MEL-5 cells assessed as cell growth at 10 uM after 48 hrs by SRB assay relative to control; assay type: functional; conditions: SK-MEL-5, 48 h, read-out: Activity; outline: as §2
[30] = tested on: MDA-MB-435; assay: Cytotoxicity against human MDA-MB-435 cells assessed as cell growth at 10 uM after 48 hrs by SRB assay relative to control; assay type: functional; conditions: MDA-MB-435, 48 h, read-out: Activity; outline: as §2
[31] = tested on: SNB-75; assay: Cytotoxicity against human SNB75 cells assessed as cell growth at 10 uM after 48 hrs by SRB assay relative to control; assay type: functional; conditions: SNB-75, 48 h, read-out: Activity; outline: as §1

| SMILES | growth at 10 µM [1] | IC50 [2] | growth at 10 µM [3] | growth at 10 µM [4] | growth at 10 µM [5] | growth at 10 µM [6] | growth at 10 µM [7] | growth at 10 µM [8] | growth at 10 µM [9] | growth at 10 µM [10] | growth at 10 µM [11] | growth at 10 µM [12] | growth at 10 µM [13] | growth at 10 µM [15] | growth at 10 µM [16] | growth at 10 µM [17] | growth at 10 µM [18] | growth at 10 µM [19] | growth at 10 µM [20] | growth at 10 µM [21] | further results |
| --- | --- | --- | --- | --- | --- | --- | --- | --- | --- | --- | --- | --- | --- | --- | --- | --- | --- | --- | --- | --- | --- |
| COc1ccc(Sc2cc3c(c4nsnc24)C(=O)c2ccccc2C3=O)cc1 | 109% | 8.26 µM | 97.6% | 92% | 101% | 90.2% | 116% | 82.9% | 149% | 109% | 94.8% | 107% | 89.5% | 91.4% | 99.2% | 89.1% | 107% | 95.7% | 101% | 68.3% | growth at 10 µM [14]: 103%; growth at 10 µM [22]: 94.9%; growth at 10 µM [23]: 108%; growth at 10 µM [24]: 113%; growth at 10 µM [25]: 82.8%; growth at 10 µM [26]: 92.9%; growth at 10 µM [27]: 101%; growth at 10 µM [28]: 102%; growth at 10 µM [29]: 106%; growth at 10 µM [30]: 119%; growth at 10 µM [31]: 79% |
| O=C1c2ccccc2C(=O)c2c1cc(Sc1ccc(F)cc1F)c1nsnc21 | 53.3% | 9.12 µM | -26.2% | -21.1% | 102% | -42% | 79.5% | -41.6% | 98.1% | 45.8% | 8.47% | 107% | 39.5% | -18.4% | 51.8% | 9.53% | 9.12% | 61.1% | 51.8% | 70.3% | growth at 10 µM [22]: 3.74%; growth at 10 µM [23]: 24%; growth at 10 µM [24]: -87%; growth at 10 µM [25]: -9.72%; growth at 10 µM [26]: 53.8%; growth at 10 µM [27]: 6.29%; growth at 10 µM [28]: 34.9%; growth at 10 µM [29]: 48.5%; growth at 10 µM [30]: -85.3%; growth at 10 µM [31]: 42.9% |
| Cc1ccc(Sc2cc3c(c4nsnc24)C(=O)c2ccccc2C3=O)c(C)c1 | 94.5% | 15.9 µM | 97.8% | 68% | 101% | 90.4% | 119% | 91% | 109% | 83% | 90.6% | 121% | 108% | 97.8% | 98.5% | 89.4% | 98.7% | 96.8% | 96.4% | 65.7% | growth at 10 µM [14]: 95%; growth at 10 µM [22]: 105%; growth at 10 µM [24]: 100%; growth at 10 µM [25]: 76.1%; growth at 10 µM [26]: 101%; growth at 10 µM [27]: 85.1%; growth at 10 µM [28]: 94.2%; growth at 10 µM [29]: 110%; growth at 10 µM [30]: 106%; growth at 10 µM [31]: 76% |
